The subject of data set [1] is Trypanosoma brucei brucei. In words: Antitrypanosomal activity against Trypanosoma brucei brucei 427 bloodstream forms assessed as increase in intracellular free iron level at 3.1 uM co-incubated with DFO after 1 hr by PhenGreen SK diacetate reagent based flow cytometry. It counts as functional, cell-based. In short, it runs like this: (§1)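 Strain 427 at 2x10^6/mL in triplicate with 3.1 µM test compound, with or without 10 or 100 µM deferoxamine or bipyridine; 1% DMSO control. After 40 min at 37 °C/5% CO2, PhenGreen SK diacetate added at 10 µM for 20 min more. Cells diluted in PBS/1% glucose and probe fluorescence (ex 488 nm) read by flow cytometry; mean ± SD (n=3).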
(In general: A flow cytometer gives signals particle by particle.)

For data set [2], the system named is Trypanosoma brucei brucei. The experiment in a line: Antitrypanosomal activity against Trypanosoma brucei brucei 427 bloodstream forms assessed as induction of membrane damage at 155 nM after 2 to 4 hrs by propidium iodide dye based flow cytometry. It counts as functional. Summed up:
(§2)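 Bloodstream strain 427 at 5x10^5/mL in triplicate, exposed to 310, 155 or 77.5 nM, 0.001% v/v Triton X-100, 15 µM nifurtimox or 1% v/v DMSO. Incubated 0.5, 1, 2 or 4 h, then diluted into PBS/1% glucose. PI added at 2 µg/mL just before flow cytometry. Result is % PI-positive cells, mean ± SD (n=3), with one-way ANOVA and Dunnett's test against DMSO.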

In data set [3] the test system is Trypanosoma brucei brucei. In words: Antitrypanosomal activity against Trypanosoma brucei brucei 427 bloodstream forms infected CHO-K1 cells expressing redox biosensor hGrx-roGFP2 assessed as induction of hGrx-roGFP2 oxidation at 77.5 to 310 nM after 1 hr by flow cytometric method. It counts as functional. In short, it runs like this:
(§3)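 Parasites induced with oxytetracycline for 24 h, then moved to 1x10^6/200 µL without inducer. Treated in triplicate for 1 h at 37 °C with 78–310 nM test compound, 1 mM menadione, 15 µM nifurtimox, 1 mM DTT or 1% DMSO. Half then given 1 mM DTT for 30 min more. PI at 2 µg/mL added; biosensor read at 488/530 nm in PI-negative cells only, as % reduction relative to DMSO.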

Data set [4] concerns Trypanosoma brucei brucei. In words: Antitrypanosomal activity against Trypanosoma brucei brucei 427 bloodstream forms assessed as induction of membrane damage at 77.5 to 310 nM by propidium iodide dye based flow cytometry. It counts as functional. The settings on record: TDE = time-dependent effect. In short, it runs like this: as §2
Data set [5] deals with Trypanosoma brucei brucei. In words: Antitrypanosomal activity against Trypanosoma brucei brucei 427 bloodstream forms assessed as membrane damage in presence of bipyridine at 0.31 uM after 2 hr by propidium iodide staining-based flow cytometry.
Data set [6] relates to Trypanosoma brucei brucei. In words: Antitrypanosomal activity against Trypanosoma brucei brucei 427 bloodstream forms assessed as induction of mitochondrial damage at 0.31 uM preincubated for 30 mins followed by addition of Mitotracker red CM-H2XRos further incubated for 30 mins and measured by epifluorescence microscopy. It counts as functional. In short, it runs like this: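 Strain 427 at 1x10^6/mL treated with 0.31 µM test compound for 30 min. MitoTracker Red CM-H2XRos then added at 250 nM for 30 min more. Cells centrifuged, PBS-washed, fixed in 4% paraformaldehyde for 18 min, mounted with DAPI. Mitochondrial morphology and staining intensity compared with 1% DMSO-treated cells by fluorescence microscopy.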

Data set [7] deals with Trypanosoma brucei brucei. In words: Antitrypanosomal activity against Trypanosoma brucei brucei 427 bloodstream forms infected CHO-K1 cells expressing redox biosensor rxYFP assessed as induction of rxYFP oxidation at 1 to 10 uM after 1 hr by propidium iodide based flow cytometry relative to control. It counts as functional. In short, it runs like this: (§4)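 CHO-K1 cells expressing rxYFP in DMEM with 10% FCS, given 400 µg/mL zeocin 48 h before the assay. Trypsinized cells seeded at 8x10^5/mL and treated in triplicate for 1 h at 37 °C with 1, 5 or 10 µM test compound, 1 mM menadione, H2O2 or DTT, or 1% DMSO. Some wells then given 1 mM DTT for 30 min. PI-negative cells analysed by flow cytometry (488/530 nm), as % reduction relative to DMSO.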

For data set [8], the system named is Trypanosoma brucei brucei. In words: Antitrypanosomal activity against Trypanosoma brucei brucei 427 bloodstream forms infected CHO-K1 cells expressing redox biosensor rxYFP assessed as induction of rxYFP oxidation at 10 uM preincubated for 1 hr followed by DTT addition measured after 30 mins by propidium iodide based flow cytometry relative to control. It counts as functional. In short, it runs like this: as §4

The test system of data set [9] is Trypanosoma brucei brucei. The experiment in a line: Antitrypanosomal activity against Trypanosoma brucei brucei 427 bloodstream forms assessed as induction of membrane damage at 310 nM after 3 hrs by propidium iodide dye based flow cytometry relative to control. It counts as functional.
Data set [10] concerns Trypanosoma brucei brucei. In words: Antitrypanosomal activity against Trypanosoma brucei brucei 427 bloodstream forms assessed as increase in intracellular free iron level at 3.1 uM after 1 hr by PhenGreen SK diacetate reagent based flow cytometry. It counts as functional. Summed up: as §1
The subject of data set [11] is Leishmania infantum. The experiment in a line: Inhibition of Leishmania infantum recombinant trypanothione synthetase using GSH/spermididine as substrate assessed as residual activity by measuring phosphate release from ATP at 30 uM after 15 mins by Biomol Green reagent based assay relative to control.
Data set [12] concerns Trypanosoma brucei brucei. The experiment in a line: Antitrypanosomal activity against Trypanosoma brucei brucei 427 bloodstream forms infected CHO-K1 cells expressing redox biosensor hGrx-roGFP2 assessed as induction of hGrx-roGFP2 oxidation at 77.5 to 310 nM preincubated for 1 hr followed by DTT addition measured after 30 mins by flow cytometric method. It counts as functional. In short, it runs like this: as §3

Data set [13] relates to Trypanosoma brucei brucei. In words: Antitrypanosomal activity against Trypanosoma brucei brucei 427 bloodstream forms assessed as decrease in parasite levels with discrete lysosomal signal at 0.31 uM preincubated for 30 mins followed by addition of Lysotracker red DND-99 further incubated for 30 mins and measured by epifluorescence microscopy relative to control. It counts as functional.

Data set [14] is described as follows: Selectivity index, ratio of EC50 for murine macrophage J774 cells to EC50 for Trypanosoma brucei brucei 427 bloodstream forms. The following applies: mouse; read-out: Ratio EC50. It counts as toxicity.
Data set [15] has as its system Trypanosoma brucei brucei. The experiment in a line: Antitrypanosomal activity against Trypanosoma brucei brucei 427 bloodstream forms after 24 hrs by propidium iodide dye based flow cytometry. It counts as functional. The settings on record: Trypanosoma brucei, 427, 24 h. In short, it runs like this:
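Bloodstream T. b. brucei 427 grown in HMI-9 with 10% FBS, penicillin/streptomycin, 37 °C, 5% CO2. Exponential-phase cells seeded at 5x10^5/mL; compounds added from DMSO stocks, 1% v/v DMSO final. […] Exposure 24 h, then diluted into PBS/1% glucose with 2 µg/mL PI and counted by flow cytometry. Viability given as % of DMSO-treated cell count.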

The test system of data set [16] is Trypanosoma brucei brucei. In words: Antitrypanosomal activity against Trypanosoma brucei brucei 427 bloodstream forms assessed as induction of membrane damage at 310 nM after 2 hrs by propidium iodide dye based flow cytometry relative to control. It counts as functional. In short, it runs like this: as §2
In data set [17] the test system is Trypanosoma brucei brucei. In words: Antitrypanosomal activity against Trypanosoma brucei brucei 427 bloodstream forms assessed as induction of membrane damage at 310 nM parasite preincubated with 125 to 500 uM DFO for 3 hrs followed by test compound addition measured after 3 hrs by propidium iodide dye based flow cytometry relative to control. It counts as functional. In short, it runs like this:
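Strain 427 at 1x10^6/mL in triplicate at 37 °C. Arm A: 0.31 µM test compound with 100 µM DFO or bipyridine for 2 h. Arm B: DFO at 125–500 µM for 3 h, then 0.31 µM test compound for a further 3 h. Membrane integrity read by PI staining and flow cytometry; mean ± SD (n=3).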

Data set [18] relates to Trypanosoma cruzi. In words: Inhibition of Trypanosoma cruzi recombinant trypanothione synthetase using GSH/spermididine as substrate assessed as residual activity by measuring phosphate release from ATP at 30 uM after 15 mins by Biomol Green reagent based assay relative to control.
Data set [19] deals with Trypanosoma brucei brucei. In words: Antitrypanosomal activity against Trypanosoma brucei brucei 427 bloodstream forms assessed as induction of membrane damage at 310 nM after 1 hr by propidium iodide dye based flow cytometry. It counts as functional. Summed up: as §2
The subject of data set [20] is Trypanosoma brucei brucei. In words: Antitrypanosomal activity against Trypanosoma brucei brucei 427 bloodstream forms assessed as induction of membrane damage at 310 nM after 2 to 4 hrs by propidium iodide dye based flow cytometry. It counts as functional. In short, it runs like this:
as §2

Data set [21] relates to Trypanosoma brucei brucei. In words: Antitrypanosomal activity against Trypanosoma brucei brucei 427 bloodstream forms assessed as increase in intracellular free iron level at 3.1 uM co-incubated with bipyridine for 1 hr by PhenGreen SK diacetate reagent based flow cytometry.
Data set [22] has as its system Trypanosoma brucei brucei. The experiment in a line: Inhibition of Trypanosoma brucei brucei recombinant trypanothione synthetase using GSH/spermididine as substrate assessed as residual activity by measuring phosphate release from ATP at 30 uM after 15 mins by Biomol Green reagent based assay relative to control.

We go through one compound from ChEMBL document CHEMBL3994590, “In vitro activity and mode of action of distamycin analogues against African trypanosomes” (Eur J Med Chem, 2017).

Molecules are shown by their SMILES. Active and inactive are the calls of the source. The rule behind the calls is not given here.

What is called EC50 is the concentration at which the effect is half-maximal. High values mean weaker potency, low ones greater potency. Take `CCOC(=O)c1csc(NC(=O)c2csc(NC(=O)c3csc(NC(=O)OC(C)(C)C)n3)n2)n1`: the result in [1], in data set [6], in [8], in data set [12] and in data set [21] was inactive. In addition, in data set [2], the outcome was Active. In addition, the Activity in [3] is 10%; in data set [4] it was “Tde”; in data set [5], 47%; in [7], 10%; in data set [9] it was 80%; in data set [10], 50%. For the same compound, the Activity in data set [11] was 106%; in data set [16] it was 87%; in data set [17], 40 - 67%; in data set [18], 126%; in [19] it was 10%; in [20], 80 - 90%. For the same compound, the Activity in [22] was 120%. Also, the “fold change (FC)” value in [13] is on record as >3. For the same compound, in [14], the selectivity ratio stood at 16.5. In addition, in [15], the EC50 was 310 nM.
